Several values for one entry are separate records, joined by “and”; a condition that tells them apart may be missing. Identical values can stand only once.
The compounds below were run on HEK-293T (assay: Multiplex assay against HEK293T). Conditions: human, 12 h, 1 µM, compound concentration 1 uM.
Format: toxicity, cell-based
In short: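 Values for tubulin, mitochondrial-mass and membrane-permeability phenotypes are per cents of cells with healthy nuclei. These cells were identified by CellPathfinder machine-learning gating of live cells that had been stained at seeding with Hoechst33342, BioTracker Green Microtubule Cytoskeleton Dye, MitoTracker Red and Annexin V Alexa Fluor 680 and imaged on a CQ1 microscope at 37°C and 5% CO2 after compound addition. The gating first set Hoechst high-intensity objects apart from normal cells, then split normal cells into healthy, pyknosed or fragmented nuclei, and pyknosed cells into mitotic or apoptotic.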

| Structure (SMILES) | Population Apoptotic (%) | Population Fragmented Nuclei (%) | Population Healthy Nuclei (%) | Population Hoechst High Intensity Objects (%) | Population Membrane Permeable-Phenotype (%) | Population Mitochondria Different-Phenotype (%) | Population Mitotic Cells (%) | Population Normal (%) | Population Pyknosed Nuclei (%) | Population Tubulin-Different-Phenotype (%) |
| --- | --- | --- | --- | --- | --- | --- | --- | --- | --- | --- |
| COc1ccccc1N1CCN(C[C@@H](C(=O)NC(C)(C)C)c2ccccc2)CC1.Cl.Cl | 24% and 42% | 7% and 4% | 77% and 76% | 7% and 6% | 0 | 48% and 77% | 75% and 57% | 92% and 93% | 14% and 19% | 47% and 35% |
| O=c1ccc2ccc(OCCCCN3CCN(c4cccc5sccc45)CC3)cc2[nH]1 [BREXPIPRAZOLE] | 44% and 42% | 6% and 5% | 77% and 80% | 6% | 0 | 67% and 69% | 55% and 57% | 93% | 15% and 14% | 51% and 47% |

Same assay, conditions: human, 12 h, 1 µM, compound concentration 1 uM

| Structure (SMILES) | Total Cell Count |
| --- | --- |
| COc1ccccc1N1CCN(C[C@@H](C(=O)NC(C)(C)C)c2ccccc2)CC1.Cl.Cl | 434 and 300 |
| O=c1ccc2ccc(OCCCCN3CCN(c4cccc5sccc45)CC3)cc2[nH]1 [BREXPIPRAZOLE] | 392 and 354 |

Same assay, conditions: human, 12 h, 10 µM, compound concentration 10 uM

| Structure (SMILES) | Population Apoptotic (%) | Population Fragmented Nuclei (%) | Population Healthy Nuclei (%) | Population Hoechst High Intensity Objects (%) | Population Membrane Permeable-Phenotype (%) | Population Mitochondria Different-Phenotype (%) | Population Mitotic Cells (%) | Population Normal (%) | Population Pyknosed Nuclei (%) | Population Tubulin-Different-Phenotype (%) |
| --- | --- | --- | --- | --- | --- | --- | --- | --- | --- | --- |
| COc1ccccc1N1CCN(C[C@@H](C(=O)NC(C)(C)C)c2ccccc2)CC1.Cl.Cl | 62% and 58% | 7% and 5% | 69% | 7% and 16% | 0 | 88% and 79% | 37% and 41% | 92% and 83% | 23% and 25% | 74% and 59% |
| O=c1ccc2ccc(OCCCCN3CCN(c4cccc5sccc45)CC3)cc2[nH]1 [BREXPIPRAZOLE] | 82% and 85% | 17% and 10% | 43% and 66% | 66% and 41% | 0 | 97% and 100% | 17% and 14% | 33% and 59% | 38% and 23% | 81% and 62% |

Same assay, conditions: human, 12 h, 10 µM, compound concentration 10 uM

| Structure (SMILES) | Total Cell Count |
| --- | --- |
| COc1ccccc1N1CCN(C[C@@H](C(=O)NC(C)(C)C)c2ccccc2)CC1.Cl.Cl | 333 and 231 |
| O=c1ccc2ccc(OCCCCN3CCN(c4cccc5sccc45)CC3)cc2[nH]1 [BREXPIPRAZOLE] | 299 and 200 |

Same assay, conditions: human, 24 h, 1 µM, compound concentration 1 uM

| Structure (SMILES) | Population Apoptotic (%) | Population Fragmented Nuclei (%) | Population Healthy Nuclei (%) | Population Hoechst High Intensity Objects (%) | Population Membrane Permeable-Phenotype (%) | Population Mitochondria Different-Phenotype (%) | Population Mitotic Cells (%) | Population Normal (%) | Population Pyknosed Nuclei (%) | Population Tubulin-Different-Phenotype (%) |
| --- | --- | --- | --- | --- | --- | --- | --- | --- | --- | --- |
| COc1ccccc1N1CCN(C[C@@H](C(=O)NC(C)(C)C)c2ccccc2)CC1.Cl.Cl | 19% and 34% | 8% and 11% | 81% and 76% | 4% and 6% | 0 | 31% and 54% | 80% and 65% | 95% and 93% | 9% and 11% | 29% and 28% |
| O=c1ccc2ccc(OCCCCN3CCN(c4cccc5sccc45)CC3)cc2[nH]1 [BREXPIPRAZOLE] | 41% and 42% | 10% and 4% | 73% and 87% | 8% and 2% | 0 | 51% and 52% | 58% and 57% | 91% and 97% | 16% and 7% | 36% and 35% |

Same assay, conditions: human, 24 h, 1 µM, compound concentration 1 uM

| Structure (SMILES) | Total Cell Count |
| --- | --- |
| COc1ccccc1N1CCN(C[C@@H](C(=O)NC(C)(C)C)c2ccccc2)CC1.Cl.Cl | 563 and 387 |
| O=c1ccc2ccc(OCCCCN3CCN(c4cccc5sccc45)CC3)cc2[nH]1 [BREXPIPRAZOLE] | 501 and 449 |

Same assay, conditions: human, 24 h, 10 µM, compound concentration 10 uM

| Structure (SMILES) | Population Apoptotic (%) | Population Fragmented Nuclei (%) | Population Healthy Nuclei (%) | Population Hoechst High Intensity Objects (%) | Population Membrane Permeable-Phenotype (%) | Population Mitochondria Different-Phenotype (%) | Population Mitotic Cells (%) | Population Normal (%) | Population Pyknosed Nuclei (%) | Population Tubulin-Different-Phenotype (%) |
| --- | --- | --- | --- | --- | --- | --- | --- | --- | --- | --- |
| COc1ccccc1N1CCN(C[C@@H](C(=O)NC(C)(C)C)c2ccccc2)CC1.Cl.Cl | 45% and 66% | 8% | 68% and 76% | 7% and 14% | 0 | 77% and 73% | 54% and 33% | 92% and 85% | 23% and 15% | 61% and 48% |
| O=c1ccc2ccc(OCCCCN3CCN(c4cccc5sccc45)CC3)cc2[nH]1 [BREXPIPRAZOLE] | 91% and 89% | 12% and 10% | 37% and 59% | 68% and 46% | 0 | 100% and 98% | 8% and 10% | 31% and 53% | 50% and 30% | 66% and 57% |

Same assay, conditions: human, 24 h, 10 µM, compound concentration 10 uM

| Structure (SMILES) | Total Cell Count |
| --- | --- |
| COc1ccccc1N1CCN(C[C@@H](C(=O)NC(C)(C)C)c2ccccc2)CC1.Cl.Cl | 377 and 251 |
| O=c1ccc2ccc(OCCCCN3CCN(c4cccc5sccc45)CC3)cc2[nH]1 [BREXPIPRAZOLE] | 284 and 180 |

Same assay, conditions: human, 48 h, 1 µM, compound concentration 1 uM

| Structure (SMILES) | Population Apoptotic (%) | Population Fragmented Nuclei (%) | Population Healthy Nuclei (%) | Population Hoechst High Intensity Objects (%) | Population Membrane Permeable-Phenotype (%) | Population Mitochondria Different-Phenotype (%) | Population Mitotic Cells (%) | Population Normal (%) | Population Pyknosed Nuclei (%) | Population Tubulin-Different-Phenotype (%) |
| --- | --- | --- | --- | --- | --- | --- | --- | --- | --- | --- |
| COc1ccccc1N1CCN(C[C@@H](C(=O)NC(C)(C)C)c2ccccc2)CC1.Cl.Cl | 22% and 38% | 13% and 10% | 78% and 80% | 2% and 6% | 1% and 0% | 19% and 37% | 77% and 61% | 97% and 93% | 8% and 9% | 18% and 20% |
| O=c1ccc2ccc(OCCCCN3CCN(c4cccc5sccc45)CC3)cc2[nH]1 [BREXPIPRAZOLE] | 49% and 48% | 9% and 12% | 80% and 79% | 5% and 3% | 0% and 1% | 47% and 36% | 50% and 51% | 94% and 96% | 10% and 7% | 28% and 26% |

Same assay, conditions: human, 48 h, 1 µM, compound concentration 1 uM

| Structure (SMILES) | Total Cell Count |
| --- | --- |
| COc1ccccc1N1CCN(C[C@@H](C(=O)NC(C)(C)C)c2ccccc2)CC1.Cl.Cl | 908 and 480 |
| O=c1ccc2ccc(OCCCCN3CCN(c4cccc5sccc45)CC3)cc2[nH]1 [BREXPIPRAZOLE] | 679 and 644 |

Same assay, conditions: human, 48 h, 10 µM, compound concentration 10 uM

| Structure (SMILES) | Population Apoptotic (%) | Population Fragmented Nuclei (%) | Population Healthy Nuclei (%) | Population Hoechst High Intensity Objects (%) | Population Membrane Permeable-Phenotype (%) | Population Mitochondria Different-Phenotype (%) | Population Mitotic Cells (%) | Population Normal (%) | Population Pyknosed Nuclei (%) | Population Tubulin-Different-Phenotype (%) |
| --- | --- | --- | --- | --- | --- | --- | --- | --- | --- | --- |
| COc1ccccc1N1CCN(C[C@@H](C(=O)NC(C)(C)C)c2ccccc2)CC1.Cl.Cl | 50% and 62% | 14% and 10% | 72% and 76% | 6% and 5% | 0 | 59% and 58% | 49% and 37% | 93% and 94% | 13% | 44% and 36% |
| O=c1ccc2ccc(OCCCCN3CCN(c4cccc5sccc45)CC3)cc2[nH]1 [BREXPIPRAZOLE] | 93% and 89% | 19% and 14% | 30% and 50% | 67% and 52% | 0 | 96% and 97% | 6% and 10% | 32% and 47% | 50% and 34% | 51% and 82% |

Same assay, conditions: human, 48 h, 10 µM, compound concentration 10 uM

| Structure (SMILES) | Total Cell Count |
| --- | --- |
| COc1ccccc1N1CCN(C[C@@H](C(=O)NC(C)(C)C)c2ccccc2)CC1.Cl.Cl | 467 and 375 |
| O=c1ccc2ccc(OCCCCN3CCN(c4cccc5sccc45)CC3)cc2[nH]1 [BREXPIPRAZOLE] | 269 and 170 |

— ChEMBL document CHEMBL5724801, “EUbOPEN Chemogenomics Library - Multiplex” (2024)
